Here are results for 38 variants from the RNAGym collection of RNA variant scans (doi:10.1126/science.aae0568).

Variants at the floor of the assay were thinned out. Where only a bound is given, the exact number is not on record here.

B1: tRNA (parent)
chain: GUUCCGUUGGCGUAAUGGUAACGCGUCUCCCUCCUAAGGAGAAGACUGCGGGUUCGAGUCCCGUACGGAACG

The data set covers variants of B1. Nature of the data set: yeast fitness relative to wild type (ratio to wild type); higher = fitter; tRNA-Arg(CCU), competitive growth, 37 C, YPD. In short, it runs like this:
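Changes in genotype frequencies gave Darwinian fitness relative to wild type. Frequencies were read by 100-nucleotide paired-end sequencing of gene amplicons before and after pooled Saccharomyces cerevisiae strains, carrying tRNA-Arg(CCU) gene variants at the native locus, were competed in YPD at 37°C for 24 hours in six replicates. A genotype was kept only with ≥ 100 starting reads, and estimates < 0.5 were set to 0.5.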
Consider GUUCCGUUGGCGUAACGGUAACGCGUCUCCCUCCUAAGGAGAAGACUGCGGAUUCAAGUCCCGUACGGAACG [U16C G52A G56A], for which the yeast fitness worked out at 0.69.

Regarding GUUCCGUUGGCGUAACGAUAACGCGUCACCAACCUAAGGAGAAGACUGCGGGUUCGGGUCCCGUACAGAACG [U16C G18A U28A C31A U32A A57G G67A], the yeast fitness was determined as 0.962. Regarding GUUCCGUUGGCGUAACGAUAACGCGUCUCCCUCGUAAGAAGAAGACUGCGGGUUCGAGUCCGGUACGGAACG [U16C G18A C34G G39A C62G], the yeast fitness was no more than 0.5. As for GUUCCGUUGGCGUAACGGUAACGUGUCUCUCUCCUAAGGAGAAGACUGCGGGUUCGAGUCCCGUAUGGAACG [U16C C24U C30U C66U], the yeast fitness was no more than 0.5. GUUCCGUUGGCGUAACGGUAACGCGUCUCCCUCCUAAGGAGAAGACUACGGGUUCGAGUCCCGUACGGAUCG [U16C G48A A70U]: the yeast fitness is 0.798.

As for GUUCCGUUGGCGUAACGGUAACGCGUCUCCCUCCUAAGGAGAAGACUGAGGGUUCGAGUCCCGUACGGAACG [U16C C49A], the yeast fitness came to 0.731. In the case of GUUCCGUUGGCGUAACGGUAACGCGUCUCUCUCCUAAGGAGAAGACUGCGGGUUCGAGUCCCGUACGGAACG [U16C C30U], the yeast fitness was determined as 0.893. Next, GUUCCGUUGGCGUAACGGUAACGCGUGUCCCUCCUAAGGAGAAGACUGCGGAUUCGAGUGCCGUACGGUCCG [U16C C27G G52A C60G A69U A70C]: no more than 0.5; GUUCCGUUGGCGUAACGGUAACGCGUGUCCCUCCUAAGGAGAAGACUCCGGGUUCGAGUCCCGUCCGGAACG [U16C C27G G48C A65C]: no more than 0.5. As for GUUCCGUUGGCGUAACGGUAACGCGUCUCAUUCCUAAGGAGAAGACUGCGGGUUCGAGUCCCGUACGGAACG [U16C C30A C31U], the yeast fitness was 0.834.

For GUUCCGUUGGCGUAACGGUAACGCGUCUCCCUCCUAAGGAGAAGACUGGGGGUUCGAGUCCUGUACGGAACG [U16C C49G C62U], the yeast fitness was determined as 0.528.

With GUUCCGUUGGCGUAACGGUAACGCGUCUCCCUCCUAAGGAGAAGACUGCGGGUUCAAGUCCCGUACCGAACG [U16C G56A G67C], the yeast fitness came to 0.514. In the case of GUUCCGUUGGCGUAACGGUAACGCGUCUCCCUCCUAAGGAGAAGACUGCGAGUUCGAGUCCCGUACGGAACG [U16C G51A], the yeast fitness turned out to be 0.633. For the variant GUUCCGUUGGCGUAACGGUAACGCGUCUCCCUCGUAAGGAGAAGACUGCGGGUUUGAGUCCCGUACGGAACG [U16C C34G C55U], the yeast fitness was no more than 0.5.

Regarding GUUCCGUUGGCGUAACGGUAACGCGUCUCCCUCCUAAGCAGAAGACUGCGGGUUCGAGUCCCGUACGGAACG [U16C G39C], the yeast fitness was found to be 0.696. Next, GUUCCGUUGGCGUAACGGUAACGCGUGUCCCUCCUAAGGAGAAGACUGCGGGUUCGAGUCCCGUACGGAACG [U16C C27G]: 0.727; GUUCCGUUGGCGUAACGGUAACGCGUCUCCCUCCUAAGGAGAAGACUGCCGGUUCGAGUCCCGUAUGGAACG [U16C G50C C66U]: 0.584; GUUCCGUUGGCGUAACGGUAACGCGUCUUCCUCUUAAGGAGAAGACUGCGGGUUCGCGUCCCGCACGGAACG [U16C C29U C34U A57C U64C]: no more than 0.5. Consider GUUCCGUUGGCGUAACGGUAAAGCGUCUCCCUCCUAAGGAGAAGACUGCGGGCUCGAGUCCCGUACGGAACG [U16C C22A U53C], for which the yeast fitness came to 0.629. Regarding GUUCCGUUGGCGUAACCGUAACGCGUCUCCCUCCUAACGAGAAGAUUGCGGGUUCGACUCCCGUACGGAACG [U16C G17C G38C C46U G58C], the yeast fitness was 0.64. With GUUCCGUUGGCGUAACGGUAACGCGUCUCCCUCGUAAGGAGAAGACUGCGGGUUCGAGUCCCGUUCUGAACG [U16C C34G A65U G67U] the figure was no more than 0.5; with GUUCCGUUGGCGUAACGGUAACGCGUCUCCAUCUUAAGGAGAAGACUGCGGGUUCGAGUCCCGUACGGCACG [U16C C31A C34U A69C], no more than 0.5; with GUUCCGUUGGCGUAACGGGAACGCGUGUCCCUCUUAAGGUGAAGACUGCGGGAUCGAGUCCCGUACGGAUCG [U16C U19G C27G C34U A40U U53A A70U], 0.674. With GUUCCGUUGGCGUAACGGUAACGCGUCUCCCUCGUAAGGAGAAGACUGCGAGUUCGAGUCCCGUACGGAACG [U16C C34G G51A] the figure was 0.534; with GUUCCGUUGGCGUAACGGUAACGCGUCUCCCUCAUAGGGAGAAGACUGCGGGUUCGAGUCCCGUACGGAACG [U16C C34A A37G], no more than 0.5. For the variant GUUCCGUUGGCGUAACGGUAACGCGUCUCCCUCCUAAGGAGAAGACUGCGGGUUCGAGUCCUGUACGGAACG [U16C C62U], the yeast fitness is 1. Next, GUUCCGUUGGCGUAACGGUAACGCGUCUCCAUCCUAAGGAGUAGACUGCGGGUUCGAGUCCGGUACGGACCG [U16C C31A A42U C62G A70C]: no more than 0.5; GUUCCGUUGGCGUAACGGUAACGCGUCUCCCUCCUAAGGAGAAGACUGCGGGUUCGACUCCCGUACGGAACG [U16C G58C]: 1.06. In the case of GUUCCGUUGGCGUAACGAUAACGGGUCUCCCUCCUAAGGAGAAGUCCGCGGGUUCGAGUCCCGUACGGAACG [U16C G18A C24G A45U U47C], the yeast fitness was no more than 0.5. With GUUCCGUUGGCGUAACGGUAACGCGUCUCCCUCCUAAGGAGAAGACUGCGGCUUCGAGUCCCGUACGGAGCG [U16C G52C A70G] the figure was no more than 0.5; with GUUCCGUUGGCGUAACGGUAACGCGUCUCCAUCCUAAGGAGAAGACUGCGAGUUCGAGUCCCGUACGGAACG [U16C C31A G51A], no more than 0.5; with GUUCCGUUGGCGUAACGGUAACGCGUCUCCCUCCUAAGGAGAAGACUCCGGGUUCGAGUCCUGUGCGGAACG [U16C G48C C62U A65G], no more than 0.5. Next, GUUCCGUUGGCGUAACGGUAACGCGUUUCCCUCCUAAGGAGAAGACUGCGGGUUCGAGUCCCAUGCGGAACG [U16C C27U G63A A65G]: no more than 0.5. Next, GUUCCGUUGGCGUAACCGUAAGGCGUCUCCCUCCUAAGGAGAAGACUGCGGGUUCGAGUCCCGUACGGAACG [U16C G17C C22G]: 0.534; GUUCCGUUGGCGUAACGGUAACGCGUCUUCCUCCUUAGGCGAAGAUUGCGGGUUCGAGUCCCGUACGGAACG [U16C C29U A36U A40C C46U]: no more than 0.5; GUUCCGUUGGCGUAACGGUAAUGCGUCUCCCUCCUAUGGAGAAGACUGCGGGUUCGAGUCCCGUACCGAACG [U16C C22U A37U G67C]: no more than 0.5. As for GUUCCGUUGGCGUAACGGUAACGCGUCUCCCUCCUAAGGAGAAGACUGCGGGUUCGAACCCCGUACGGAACG [U16C G58A U59C], the yeast fitness turned out to be 0.555. Take GUUCCGUUGGCGUAACGGUAACGGGUCUCGCUCCUUAGGAGAAGACUGCGGGUUCGAGUCCCGUAUGGAACG [U16C C24G C30G A36U C66U]: the yeast fitness was no more than 0.5.
